Columns and labels:
Type in all cases: in vivo, mouse
obese high-fat-fed mice = experiment: body weight and food intake in obese high-fat-fed mice
WT and Gipr−/− mice = experiment: intraperitoneal glucose tolerance test in WT and Gipr−/− mice
[1] = test system: brain neuronal activity (cFos); experiment: whole-brain cFos analysis; settings: 120 min
Outline: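 Chow-fed male C57BL/6J mice were acclimated with daily s.c. PBS for 4 days. On day 5 they received s.c. GIPR agonist (10 nmol/kg), PYY analog (100 nmol/kg), GDF15 (2 nmol/kg) or combinations. Mice were formalin-perfused 120 min post-dose, and brains were iDISCO+-cleared, cFos-immunostained (rabbit, 1:200), light-sheet imaged and registered. Counts came from voxel-based statistics within PBN_D/PBN_V hotspots defined by averaged PYY- and GDF15-group signal. Vehicle n = 8.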

[2] = agent alone, dosed once daily, 72-h dosing period, n = 6 per group

Molecule | weight loss in combination with the LAPYY analog (obese high-fat-fed mice; LAGIPRA 10 nmol/kg plus LAPYY analog, once daily) | body weight (obese high-fat-fed mice; [2]) | food intake (obese high-fat-fed mice; [2]) | blood glucose in intraperitoneal glucose tolerance test (WT and Gipr−/− mice) | number of cFos+ cells in the BST [1] | number of cFos+ cells in the NTS and DMX [1] | brain regions with decreased cFos expression ([1]; GDF15 2 nmol/kg s.c., vs vehicle, n = 8) | brain regions with increased cFos expression ([1]; GIPRA 10, PYY 100, GDF15 2 nmol/kg s.c., vs vehicle, n = 8)
LAGIPRA | only delivered greater weight loss in combination with a low dose of the LAPYY analog | reduced | reduced | lowering blood glucose | – | – | – | –
GDF15: recombinant human GDF15, cytokine used as aversive agent (protein, UniProt Q99988 195-308, looked up) Growth/differentiation factor …: ARARNGDHCPLGPGRCCRLHTVRASLEDLGWADWVLSPREVQVTMCIGACPSQFRAANMHAQIKTSLHRLKPDTVPAPCCVPASYNPMVLIQKTDTGVSLQTYDDLLAKDCHCI | – | – | – | – | increased numbers | increased number | decreased cFos expression in nine regions | increased cFos expression in seven brain areas
